# Biological target: T1, Glycerol-3-phosphate acyltransferase 1, mitochondrial (Mus musculus, UniProt Q61586)
# T1 sequence (Q61586 whole entry): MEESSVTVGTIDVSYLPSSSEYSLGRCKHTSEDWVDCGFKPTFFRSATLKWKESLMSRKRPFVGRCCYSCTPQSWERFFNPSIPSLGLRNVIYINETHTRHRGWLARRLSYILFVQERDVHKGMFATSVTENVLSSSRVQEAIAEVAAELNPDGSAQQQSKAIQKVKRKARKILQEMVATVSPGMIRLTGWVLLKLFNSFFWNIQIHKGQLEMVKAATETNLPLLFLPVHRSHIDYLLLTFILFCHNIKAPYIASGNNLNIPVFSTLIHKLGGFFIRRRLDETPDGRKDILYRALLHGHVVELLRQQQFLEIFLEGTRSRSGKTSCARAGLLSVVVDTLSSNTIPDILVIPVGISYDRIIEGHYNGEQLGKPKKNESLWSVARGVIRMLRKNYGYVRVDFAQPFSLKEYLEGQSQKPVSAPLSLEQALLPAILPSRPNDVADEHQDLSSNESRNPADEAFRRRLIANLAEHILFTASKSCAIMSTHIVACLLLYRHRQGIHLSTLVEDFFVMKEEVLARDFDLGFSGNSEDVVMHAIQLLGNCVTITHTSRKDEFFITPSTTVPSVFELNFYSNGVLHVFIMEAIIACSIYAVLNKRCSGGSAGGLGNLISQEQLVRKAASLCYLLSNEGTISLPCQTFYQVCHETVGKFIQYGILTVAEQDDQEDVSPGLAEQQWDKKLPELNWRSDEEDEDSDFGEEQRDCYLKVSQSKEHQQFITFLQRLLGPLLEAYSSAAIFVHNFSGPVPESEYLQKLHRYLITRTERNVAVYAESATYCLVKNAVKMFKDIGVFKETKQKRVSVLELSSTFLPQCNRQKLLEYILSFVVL
# Assay: Inhibition of GPAT in BALB/c mouse mitochondria using 14C-labeled glycerol-3-phosphate and palmitoyl-CoA incubated for 10 mins by scintillation counting method
# Summary of the method: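 Mitochondria isolated from freshly harvested BALB/c mouse liver by differential centrifugation (1000 × g, then 3500 × g, twice) and resuspended in HEPES pH 7.4 storage buffer. Reaction in 75 mM Tris/HCl pH 7.4, 4 mM MgCl₂, 2 mg/mL BSA, 14C-glycerol-3-phosphate (7.6 mCi/mmol), 50 μM palmitoyl-CoA. Inhibitor 0–40 μg/mL in DMSO. Triplicates. IC50 taken relative to DMSO vehicle control activity.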
structure (smiles),measurement,value
CCCCCCCCS(=O)(=O)Nc1cc(-c2ccccc2Cl)ccc1C(=O)O,IC50,26.9 µM
CCCCCCCCS(=O)(=O)Nc1cc(-c2cccc(Cl)c2)ccc1C(=O)O,IC50,13.8 µM
CCCCCCCCS(=O)(=O)Nc1cc(-c2ccc(Cl)cc2)ccc1C(=O)O,IC50,18.1 µM
CCCCCCCCS(=O)(=O)Nc1cc(-c2ccc(CCCC)cc2)ccc1C(=O)O,IC50,15.7 µM
CCCCCCCCS(=O)(=O)Nc1cc(-c2ccccc2-c2ccccc2)ccc1C(=O)O,IC50,17.1 µM
CCCCCCCCS(=O)(=O)Nc1cc(-c2ccc(-c3ccccc3)cc2)ccc1C(=O)O,IC50,13.5 µM
CCCCCCCCS(=O)(=O)Nc1cc(-c2ccccc2OC)ccc1C(=O)O,IC50,16.1 µM
CCCCCCCCS(=O)(=O)Nc1cc(-c2ccc(OC)cc2)ccc1C(=O)O,IC50,13.3 µM
CCCCCCCCS(=O)(=O)Nc1cc(-c2ccccc2F)ccc1C(=O)O,IC50,47.2 µM
CCCCCCCCS(=O)(=O)Nc1cc(-c2cccc(F)c2)ccc1C(=O)O,IC50,32.6 µM
CCCCCCCCS(=O)(=O)Nc1cc(-c2ccc(O)cc2)ccc1C(=O)O,IC50,64.8 µM
CCCCCCCCS(=O)(=O)Nc1ccc(-c2cccc(Cl)c2)cc1C(=O)O,IC50,8.9 µM
CCCCCCCCS(=O)(=O)Nc1ccc(-c2ccc(Cl)cc2)cc1C(=O)O,IC50,9.2 µM
CCCCCCCCS(=O)(=O)Nc1ccc(-c2ccc(CCCC)cc2)cc1C(=O)O,IC50,9 µM
CCCCCCCCS(=O)(=O)Nc1ccc(-c2ccccc2-c2ccccc2)cc1C(=O)O,IC50,10.1 µM
CCCCCCCCS(=O)(=O)Nc1ccc(-c2ccc(-c3ccccc3)cc2)cc1C(=O)O,IC50,29.1 µM
CCCCCCCCS(=O)(=O)Nc1ccc(-c2ccccc2OC)cc1C(=O)O,IC50,27.6 µM
CCCCCCCCS(=O)(=O)Nc1ccc(-c2ccc(OC)cc2)cc1C(=O)O,IC50,19.5 µM
CCCCCCCCS(=O)(=O)Nc1ccc(-c2ccccc2F)cc1C(=O)O,IC50,34.6 µM
CCCCCCCCS(=O)(=O)Nc1ccc(-c2cccc(F)c2)cc1C(=O)O,IC50,37.6 µM
CCCCCCCCS(=O)(=O)Nc1ccc(-c2ccccc2O)cc1C(=O)O,IC50,61.7 µM
CCCCCCCCS(=O)(=O)Nc1ccc(-c2ccc(O)cc2)cc1C(=O)O,IC50,47.3 µM
CCCCCCCCS(=O)(=O)Nc1cc(C(=O)c2ccc(CCCC)cc2)ccc1C(=O)O,IC50,15.8 µM
CCCCCCCCS(=O)(=O)Nc1cc(C(=O)c2ccc(-c3ccccc3)cc2)ccc1C(=O)O,IC50,8.5 µM
CCCCCCCCS(=O)(=O)Nc1cc(/C=C/c2ccccc2)ccc1C(=O)O,IC50,38 µM
CCCCCCCCS(=O)(=O)Nc1cc(/C=C/c2ccc(OC)cc2)ccc1C(=O)O,IC50,38.7 µM
CCCCCCCCS(=O)(=O)Nc1cc(CCc2ccccc2)ccc1C(=O)O,IC50,37.5 µM
CCCCCCCCS(=O)(=O)Nc1cc(CCc2ccc(OC)cc2)ccc1C(=O)O,IC50,43 µM
CCCCCCCCS(=O)(=O)Nc1ccc(C(=O)c2ccc(CCCC)cc2)cc1C(=O)O,IC50,31.7 µM
CCCCCCCCS(=O)(=O)Nc1ccc(C(=O)c2ccc(-c3ccccc3)cc2)cc1C(=O)O,IC50,13 µM
CCCCCCCCS(=O)(=O)Nc1ccc(C(=O)c2ccccc2OC)cc1C(=O)O,IC50,59.2 µM
CCCCCCCCS(=O)(=O)Nc1ccc(C(=O)c2ccc(OC)cc2)cc1C(=O)O,IC50,44.3 µM
CCCCCCCCS(=O)(=O)Nc1ccc(/C=C/c2ccccc2)cc1C(=O)O,IC50,16.3 µM
CCCCCCCCS(=O)(=O)Nc1ccc(/C=C/c2ccc(OC)cc2)cc1C(=O)O,IC50,37.1 µM
CCCCCCCCS(=O)(=O)Nc1ccc(CCc2ccccc2)cc1C(=O)O,IC50,37.5 µM
CCCCCCCCS(=O)(=O)Nc1ccc(CCc2ccc(OC)cc2)cc1C(=O)O,IC50,26.3 µM

# Source: ChEMBL document CHEMBL3580600, “Design, Synthesis, and Evaluation of 4- and 5-Substituted o-(Octanesulfonamido)benzoic Acids as Inhibitors of Glycerol-3-Phosphate Acyltransferase” (Medchemcomm, 2014)
